# Reference: ChEMBL document CHEMBL3734668, “Evaluation of small molecule SecA inhibitors against methicillin-resistant Staphylococcus aureus” (Bioorg Med Chem, 2015)
# The source made the active and inactive calls. The rule behind the calls is not given here.
# Key:
# Staphylococcus aureus [1] = experiment: Bacteriostatic activity against Staphylococcus aureus K2068 overexpressing MepA; type: functional
# Summary of the method: (§1)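 Broth microdilution MIC per CLSI guidance in LB, 37 °C, shaking 250 rpm, 24 hr; run in triplicate in three separate experiments. MIC taken as lowest inhibitor concentration with no growth. Compounds from DMSO stocks; untreated controls carry equal DMSO.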
# Staphylococcus aureus [2] = experiment: Potency index, ratio of MIC for polymyxin B to MIC for test compound against Methicillin resistant Staphylococcus aureus; type: functional
# [3] = molecular target: T1, Protein translocase subunit SecA 1 (Staphylococcus aureus (strain NCTC 8325)) (UniProt O06446); experiment: Inhibition of Staphylococcus aureus SecA1 assessed as reduction in secretion of alpha-hemolysin at 10 uM by Western blot analysis
# T1 sequence (whole entry): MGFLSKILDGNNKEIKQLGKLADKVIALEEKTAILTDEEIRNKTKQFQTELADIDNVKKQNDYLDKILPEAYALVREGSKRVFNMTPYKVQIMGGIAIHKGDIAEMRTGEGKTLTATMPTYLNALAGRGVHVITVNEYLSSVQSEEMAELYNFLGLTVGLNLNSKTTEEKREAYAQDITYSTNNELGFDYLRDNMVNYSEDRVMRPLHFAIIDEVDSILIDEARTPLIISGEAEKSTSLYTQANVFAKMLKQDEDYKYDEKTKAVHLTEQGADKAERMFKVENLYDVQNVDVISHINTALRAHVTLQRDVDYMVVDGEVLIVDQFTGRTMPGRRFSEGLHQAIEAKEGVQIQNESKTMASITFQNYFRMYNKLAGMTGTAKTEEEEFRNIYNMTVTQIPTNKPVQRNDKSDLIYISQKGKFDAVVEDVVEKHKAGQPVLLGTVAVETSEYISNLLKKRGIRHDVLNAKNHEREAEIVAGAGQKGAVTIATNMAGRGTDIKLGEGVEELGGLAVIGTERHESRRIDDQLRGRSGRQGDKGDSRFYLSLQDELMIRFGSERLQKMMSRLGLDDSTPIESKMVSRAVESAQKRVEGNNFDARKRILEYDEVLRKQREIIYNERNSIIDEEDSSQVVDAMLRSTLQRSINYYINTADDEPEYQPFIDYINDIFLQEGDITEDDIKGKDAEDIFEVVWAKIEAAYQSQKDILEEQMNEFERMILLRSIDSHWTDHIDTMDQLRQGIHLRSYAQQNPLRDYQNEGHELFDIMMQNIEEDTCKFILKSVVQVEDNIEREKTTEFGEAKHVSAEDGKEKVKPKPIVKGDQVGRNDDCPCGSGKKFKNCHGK
# Summary of the method: (§2)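 S. aureus Mu50 grown in LB at 37 °C; inhibitor added at mid-log phase and cultures sampled at several time points. Supernatants separated by centrifugation, filtered 0.45 μm, and probed by Western blot with antibodies to α-hemolysin, TSST-1 or enterotoxin B.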
# Staphylococcus aureus [4] = experiment: Bacteriostatic activity against Staphylococcus aureus ATCC 6538 after 24 hrs; type: functional; conditions: ATCC 6538, 24 h
# Staphylococcus aureus [5] = experiment: Potency index, ratio of MIC for vancomysin to MIC for test compound against Methicillin resistant Staphylococcus aureus; type: functional
# Staphylococcus aureus [6] = experiment: Potency index, ratio of MIC for erythromycin to MIC for test compound against Methicillin resistant Staphylococcus aureus; type: functional
# Staphylococcus aureus [7] = experiment: Potency index, ratio of MIC for kanamycin to MIC for test compound against Methicillin resistant Staphylococcus aureus; type: functional
# Staphylococcus aureus [8] = experiment: Potency index, ratio of MIC for rifampicin to MIC for test compound against Methicillin resistant Staphylococcus aureus; type: functional
# [9] = molecular target: T2, Protein translocase subunit SecA 1 (Staphylococcus aureus (strain NCTC 8325), UniProt O06446); experiment: Inhibition of Staphylococcus aureus ATCC 35556 SecA1 liposome dependent proOmpA translocation incubated for 1.5 hrs measured by Western blot analysis
# T2 sequence (O06446 whole entry): T1 sequence (whole entry)
# Summary of the method: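 Per 0.1 ml: 50 mM Tris-HCl pH 7.6, 20 mM NH4Cl, 25 mM KCl, 2 mM Mg(OAc)2, ATP-regenerating system, 1.5 μg SaSecA1, 100 ng SecB, 120 ng proOmpA, 120 μg liposomes, with varying inhibitor; 30 °C, 1.5 hr. Translocated proOmpA scored as proteinase K-protected, quantified by Western blot; n = 3.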
# Staphylococcus aureus [10] = experiment: Effect on general protein synthesis in Staphylococcus aureus Mu50 at 10 uM measured within 15 hrs; type: ADME, organism-based; conditions: in vivo
# [11] = molecular target: T1, Protein translocase subunit SecA 1 (Staphylococcus aureus (strain NCTC 8325)); experiment: Non-competitive inhibition of Staphylococcus aureus ATCC 35556 SecA1 liposomal ATPase activity in Xenopus laevis oocytes incubated for 3 hrs measured by Lineweaver-Burk plot analysis; type: cell-based
# Summary of the method: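 SaSecA1-liposome plus proOmpA co-injected into Xenopus oocytes at varying ATP and inhibitor concentrations, incubated 3 hr at 23 °C, ion current recorded 1 min; n = 9-10. Inhibition mode assessed across ATP levels.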
# Staphylococcus aureus [12] = experiment: Bacteriostatic activity against Staphylococcus aureus Mu50 after 24 hrs; type: functional; conditions: Mu50, 24 h
# Summary of the method: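 Broth microdilution per CLSI guidelines in LB. Inhibitor added to dilute early-log culture (OD600 ≈ 0.05), 37 °C, 250 rpm, 24 hrs. Run in triplicate in three separate experiments. MIC read as the lowest concentration with no growth.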
# Staphylococcus aureus [13] = experiment: Bactericidal activity against Methicillin resistant Staphylococcus aureus Mu50 assessed as CFU reduction for 1 hr; type: functional, organism-based
# Summary of the method: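 Log-phase Mu50 cultures (OD600 ≈ 0.5) mixed with a range of inhibitor concentrations, shaken 1,000 rpm at 37 °C for 1 hr under normal room light. Cultures then serially diluted in LB, plated on LB agar and incubated overnight at 37 °C. Activity expressed as reduction in CFU relative to untreated control containing matching DMSO.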
# Staphylococcus aureus [14] = experiment: Bacteriostatic activity against Staphylococcus aureus N315 after 24 hrs; type: functional; conditions: N315, 24 h; summary of the method: as §1
# [15] = molecular target: T1, Protein translocase subunit SecA 1 (Staphylococcus aureus (strain NCTC 8325)); experiment: Inhibition of Staphylococcus aureus SecA1 assessed as reduction in secretion of enterotoxin B at 10 uM by Western blot analysis; summary of the method: as §2
# Staphylococcus aureus [16] = experiment: Bacteriostatic activity against Staphylococcus aureus K2361 overexpressing NorA; type: functional; summary of the method: as §1
# Staphylococcus aureus [17] = experiment: Bactericidal activity against Methicillin sensitive Staphylococcus aureus ATCC 6538 assessed as CFU reduction at 30 uM for 1 hr; type: functional
# Summary of the method: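 Log-phase LB cultures (OD600 ≈ 0.5) mixed with a range of inhibitor concentrations, shaken at 1,000 rpm, 37 °C, 1 hr, under normal room light. Cultures serially diluted in LB, plated on LB agar, incubated overnight at 37 °C. CFU counted; bactericidal effect taken as CFU reduction versus untreated control.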
# Staphylococcus aureus [18] = experiment: Bacteriostatic activity against MepA deficient Staphylococcus aureus K2908; type: functional; summary of the method: as §1
compound,measurement,setting,value
CCCCCCC1c2ccc(O)cc2Oc2cc(O)ccc21,MIC,Staphylococcus aureus [1],4 µg/mL
same,Ratio,Staphylococcus aureus [2],7
same,inhibition,[3],Active
same,MIC,Staphylococcus aureus [4],4 µg/mL
same,Ratio,Staphylococcus aureus [5],2
same,Ratio,Staphylococcus aureus [6],250
same,Ratio,Staphylococcus aureus [7],250
same,Ratio,Staphylococcus aureus [8],250
same,IC50,[9],4 µM
same,Activity,Staphylococcus aureus [10],Non-toxic
same,inhibition,[11],Active
same,MIC,Staphylococcus aureus [12],4 µg/mL
same,Activity,Staphylococcus aureus [13],Dose-dependent effect
same,MIC,Staphylococcus aureus [14],4 µg/mL
same,inhibition,[15],Active
same,MIC,Staphylococcus aureus [16],4 µg/mL
same,Activity,Staphylococcus aureus [17],2 log10CFU/ml
same,MIC,Staphylococcus aureus [18],4 µg/mL
